Experimental data taken from publication PMC7901021 (ACS chemical biology, 2021).

Legend:
[1] = target: T1, FTO (Homo sapiens, UniProt Q9C0B1); experiment: m6A7-Broccoli fluorescence enzymatic inhibition assay; type: biochemical; conditions: for preference for FTO over ALKBH5: FTO vs ALKBH5 IC50
[2] = target: T2, ALKBH5 (Homo sapiens, UniProt Q6P6C2); experiment: as above; type: biochemical; conditions: for selectivity between FTO and ALKBH5 (in words): comparison of IC50 toward both demethylases
T2 sequence (Q6P6C2 whole entry): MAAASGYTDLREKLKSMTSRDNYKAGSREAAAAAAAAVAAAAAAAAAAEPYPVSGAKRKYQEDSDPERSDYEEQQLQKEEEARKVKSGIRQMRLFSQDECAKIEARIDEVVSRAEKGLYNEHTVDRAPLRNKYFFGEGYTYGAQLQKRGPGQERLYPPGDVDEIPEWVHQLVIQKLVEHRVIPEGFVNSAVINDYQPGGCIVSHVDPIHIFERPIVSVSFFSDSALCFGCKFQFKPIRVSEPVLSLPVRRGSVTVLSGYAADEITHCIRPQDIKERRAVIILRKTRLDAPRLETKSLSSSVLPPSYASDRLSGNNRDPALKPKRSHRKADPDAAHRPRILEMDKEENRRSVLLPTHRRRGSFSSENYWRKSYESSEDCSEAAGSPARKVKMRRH

[3] = target: T1, FTO; conditions: read-out: reported IC50 against FTO; cited from earlier work
[4] = target: T2, ALKBH5; conditions: cited from earlier work
[5] = test system: MONOMAC6 and NB4 cells; conditions: cited from earlier work
[6] = test system: orthotopically transplanted GSC tumors; conditions: cited from earlier work
[7] = precipitation in assay buffer; type: physicochemical; conditions: dose response could not be determined
[8] = target: T1, FTO; experiment: steady-state inhibition kinetics; type: biochemical; conditions: vmax independent of inhibitor concentration; substrate 0-10 μM
[9] = test system: TS576 patient-derived GSC neurospheres; experiment: neurosphere formation assay; type: cell-based, human; conditions: 2 days
[10] = test system: GSC-23 patient-derived GSC neurospheres; experiment: neurosphere formation assay; type: cell-based, human; conditions: GSC-23, 20 μM, 2 days
Summary of the method: (§1)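 Neurospheres of patient-derived glioblastoma stem cell lines, with normal human neural stem cells run alongside, were exposed to 20 μM test compound for 2 days. Wells were imaged by bright field, and neurosphere size was quantified by image analysis from more than 50 neurospheres per group. Groups were compared by Student's t test.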

[11] = test system: GBM-6 patient-derived GSC neurospheres; experiment: neurosphere formation assay; type: cell-based, human; conditions: GBM-6, 20 μM, 2 days
Summary of the method: as §1

[12] = test system: healthy human neural stem cells (hNSCs) neurospheres; experiment: neurosphere formation assay; type: cell-based; conditions: 20 μM
Summary of the method: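 Normal human neural stem cells were grown as neurospheres and treated with the test compound at 20 μM for 2 days. Neurospheres were imaged by bright field and sized by ImageJ, with more than 50 neurospheres per group. Comparisons by Student's t test.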

[13] = test system: m6A mRNA levels in TS576 cells; experiment: m6A dot blot assay of purified mRNA; type: cell-based, human; conditions: 30 μM, does not distinguish m6A and m6Am
Summary of the method: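 TS576 patient-derived GSCs were treated with the test compound or DMSO, and mRNA was purified from them. m6A in the mRNA was assessed by dot blot. shControl versus shFTO knockdown in TS576 served as the reference for m6A change.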

[14] = test system: m6A and m6Am levels in GSCs; experiment: quantification of m6A and m6Am by HPLC-MS/MS/MS; type: cell-based, human

T1 sequence (Q9C0B1 whole entry): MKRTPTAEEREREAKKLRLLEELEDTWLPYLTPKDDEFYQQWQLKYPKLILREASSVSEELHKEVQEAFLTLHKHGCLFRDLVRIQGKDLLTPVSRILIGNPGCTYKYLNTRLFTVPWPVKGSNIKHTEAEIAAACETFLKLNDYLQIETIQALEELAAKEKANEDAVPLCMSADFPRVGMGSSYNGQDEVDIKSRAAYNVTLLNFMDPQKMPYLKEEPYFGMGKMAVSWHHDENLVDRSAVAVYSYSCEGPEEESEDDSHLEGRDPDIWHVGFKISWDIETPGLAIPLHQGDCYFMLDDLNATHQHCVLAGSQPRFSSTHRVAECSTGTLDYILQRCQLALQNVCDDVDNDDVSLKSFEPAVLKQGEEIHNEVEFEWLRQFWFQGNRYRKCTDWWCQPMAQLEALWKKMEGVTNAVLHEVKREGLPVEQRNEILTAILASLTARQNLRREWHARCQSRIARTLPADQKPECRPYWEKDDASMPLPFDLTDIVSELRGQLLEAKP

COc1ccc2cc(-c3cnc(N)nc3)ccc2c1 [FTO-12]
preference for FTO over ALKBH5 [1]: ≥ 5 fold | IC50 [2]: > 40 µM | inhibition of ALKBH5 at the highest concentration measured [2]: no measurable inhibition

COCCNc1ncc(-c2ccc(CO)c(OC)c2)cn1 [FTO-20]
preference for FTO over ALKBH5 [1]: ≥ 5 fold

COc1ccc2cc(-c3cncnc3)ccc2c1 [FTO-05]
preference for FTO over ALKBH5 [1]: ≥ 5 fold | IC50 [2]: > 40 µM | inhibition of ALKBH5 at the highest concentration measured [2]: no measurable inhibition

COCCNc1ncc(-c2ccc(OCc3ccccc3)cc2)cn1 [FTO-18]
inhibition of ALKBH5 at the highest concentration measured [2]: no measurable inhibition

COc1ncc(-c2ccc(CO)c(OC)c2)cn1 [FTO-06]
preference for FTO over ALKBH5 [1]: ≥ 5 fold

Cc1noc(C)c1-c1cc(Cl)c(Nc2ccccc2C(=O)NO)c(Cl)c1 [FB23–2]
IC50 [3]: 2.6 µM | inhibition of FTO at 50 μM (stated as selectivity against ALKBH5) [4]: little to no inhibition | cellular concentration relative to FB23 ([5]; MONOMAC6 and NB4 cells): 3−10 ×

Cc1ccc2cc(-c3cncnc3)ccc2n1 [FTO-07]
inhibition of ALKBH5 at the highest concentration measured [2]: no measurable inhibition

COc1ncc(-c2ccc3nc(C)ccc3c2)cn1 [FTO-11]
selectivity between FTO and ALKBH5 (in words) [2]: equivalent inhibitors toward both demethylases

Cc1ccc(Cl)c(Nc2ccccc2C(=O)O)c1Cl [MA, meclofenamic acid]
inhibition of FTO at 50 μM (stated as selectivity against ALKBH5) [4]: little to no inhibition | lifespan ([6]; intracranial GSC xenograft mice): prolong lifespan | tumor progression in vivo ([6]; orthotopically transplanted GSC tumors): prevented tumor progression in vivo

Nc1ncc(-c2ccc3cc(O)ccc3c2)cn1 [FTO-10]
selectivity between FTO and ALKBH5 (in words) [2]: equivalent inhibitors toward both demethylases

COCCNc1ncc(-c2ccc3nc(C)ccc3c2)cn1 [FTO-19]
selectivity between FTO and ALKBH5 (in words) [2]: equivalent inhibitors toward both demethylases

COc1ncc(-c2cccc(OCc3ccccc3)c2)cn1 [FTO-03]
precipitation in assay buffer [7]: significant precipitation

Cc1noc(C)c1-c1cc(Cl)c(Nc2ccccc2C(=O)O)c(Cl)c1 [FB23]
cellular uptake [5]: poor cellular uptake

Nc1ncc(-c2cccc(OCc3ccccc3)c2)cn1 [FTO-13]
selectivity between FTO and ALKBH5 (in words) [2]: distinct preference toward ALKBH5 over FTO

COc1ncc(-c2ccc3nc(N)sc3c2)cn1 [FTO-04]
potency toward FTO relative to MA ([1]; ratio of IC50 to MA (12.5 μM)): approximately 4 × | mechanism of inhibition [8]: competitive mechanism of inhibition | size of neurospheres ([9]; TS576, 20 μM): significantly decrease the size of neurospheres | size of neurospheres vs vehicle control ([9]; TS576, 30 μM): significant reduction in size of the neurospheres | size of neurospheres [10]: significantly decrease the size of neurospheres | size of neurospheres [11]: significantly decrease the size of neurospheres | size of neurospheres [12]: no alteration in neurosphere size | m6A mRNA levels relative to DMSO control (dot blot) [13]: increased | increase in m6A levels relative to DMSO control [14]: ~ 1.4 × | increase in m6Am levels relative to DMSO control [14]: ~ 3.2 ×

Nc1ncc(-c2cccc(Nc3ccccc3)c2)cn1 [FTO-09]
potency toward ALKBH5 over FTO ([2]; ALKBH5 vs FTO IC50): ~10 times | selectivity between FTO and ALKBH5 (in words) [2]: distinct preference toward ALKBH5 over FTO

COCCNc1ncc(-c2ccc3cc(OC)ccc3c2)cn1 [FTO-15]
precipitation in assay buffer [7]: significant precipitation

COc1ccc2cc(-c3cnc(OC)nc3)ccc2c1 [FTO-08]
selectivity between FTO and ALKBH5 (in words) [2]: equivalent inhibitors toward both demethylases
